Measurements from ChEMBL document CHEMBL3399927, “Identification of novel inhibitors of Aurora A with a 3-(pyrrolopyridin-2-yl)indazole scaffold” (Bioorg Med Chem, 2015).
pIC50: −log10 of the molar value.

Legend:
[1] = Antiproliferative activity against human HL60 cells after 72 hrs by MTT assay; format: functional, cell-based; settings: HL-60, 72 h
Procedure, shortened: (§1)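 Cells grown in RPMI-1640 with heat-inactivated 10% FBS, penicillin 100 units/mL and streptomycin 100 μg/mL, at 37 °C under 20% O2, 5% CO2. Compounds dissolved in DMSO at 10.0 mg/mL (stock), then diluted. Cells were plated for 24 h, exposed to a range of concentrations for 72 h, and viability was read by MTT. IC50 is 50% absorbance inhibition versus control cells; means of three experiments.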

[2] = Antiproliferative activity against human HCT116 cells after 72 hrs by MTT assay; format: functional, cell-based; settings: HCT-116, 72 h; procedure, shortened: as §1
[3] = system: KB; assay: Antiproliferative activity against human KB cells after 72 hrs by MTT assay; format: functional, cell-based; procedure, shortened: as §1
[4] = system: A549; assay: Antiproliferative activity against human A549 cells after 72 hrs by MTT assay; format: functional, cell-based; settings: A549, 72 h
[5] = Antiproliferative activity against human SMMC7721 cells after 72 hrs by MTT assay; format: functional, cell-based; settings: SMMC-7721, 72 h; procedure, shortened: as §1
[6] = molecular target: Glycogen synthase kinase-3 beta (Homo sapiens) (UniProt P49841); assay: Inhibition of GSK3beta (unknown origin) at 1 ug/ml relative to control
Glycogen synthase kinase-3 beta (Homo sapiens), sequence (P49841 whole entry, looked up): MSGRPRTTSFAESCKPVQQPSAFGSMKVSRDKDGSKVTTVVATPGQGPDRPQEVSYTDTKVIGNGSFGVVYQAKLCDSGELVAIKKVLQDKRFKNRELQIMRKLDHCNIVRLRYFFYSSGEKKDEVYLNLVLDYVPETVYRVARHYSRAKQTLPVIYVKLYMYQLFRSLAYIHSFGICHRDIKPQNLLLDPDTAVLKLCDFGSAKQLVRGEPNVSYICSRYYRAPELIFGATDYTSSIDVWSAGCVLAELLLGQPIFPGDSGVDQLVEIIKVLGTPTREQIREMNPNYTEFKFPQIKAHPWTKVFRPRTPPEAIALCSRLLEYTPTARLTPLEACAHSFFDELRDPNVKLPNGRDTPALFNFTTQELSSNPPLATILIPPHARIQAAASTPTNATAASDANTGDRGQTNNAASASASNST

[7] = molecular target: Cyclin-dependent kinase 2 (Homo sapiens) (UniProt P24941); assay: Inhibition of CDK2 (unknown origin) at 1 ug/ml relative to control
[8] = molecular target: T1, Aurora kinase A (Homo sapiens, UniProt O14965); assay: Inhibition of human full length Aurora A by Z'-LYTE assay
T1 sequence (O14965 whole entry): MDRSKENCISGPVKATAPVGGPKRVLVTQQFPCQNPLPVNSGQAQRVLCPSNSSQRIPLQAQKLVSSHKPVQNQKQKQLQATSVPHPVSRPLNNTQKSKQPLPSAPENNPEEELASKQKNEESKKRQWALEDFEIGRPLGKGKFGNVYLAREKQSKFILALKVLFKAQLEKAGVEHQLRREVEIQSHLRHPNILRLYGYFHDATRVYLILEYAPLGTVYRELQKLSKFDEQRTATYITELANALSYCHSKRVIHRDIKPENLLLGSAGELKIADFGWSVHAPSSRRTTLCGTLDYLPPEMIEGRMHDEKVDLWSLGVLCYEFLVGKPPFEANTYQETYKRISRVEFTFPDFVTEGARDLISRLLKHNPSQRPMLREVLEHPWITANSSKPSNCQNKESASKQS

[9] = molecular target: T2, Serine/threonine-protein kinase Chk1 (Homo sapiens) (UniProt O14757); assay: Inhibition of CHK1 (unknown origin) at 1 ug/ml relative to control
T2 sequence (whole entry): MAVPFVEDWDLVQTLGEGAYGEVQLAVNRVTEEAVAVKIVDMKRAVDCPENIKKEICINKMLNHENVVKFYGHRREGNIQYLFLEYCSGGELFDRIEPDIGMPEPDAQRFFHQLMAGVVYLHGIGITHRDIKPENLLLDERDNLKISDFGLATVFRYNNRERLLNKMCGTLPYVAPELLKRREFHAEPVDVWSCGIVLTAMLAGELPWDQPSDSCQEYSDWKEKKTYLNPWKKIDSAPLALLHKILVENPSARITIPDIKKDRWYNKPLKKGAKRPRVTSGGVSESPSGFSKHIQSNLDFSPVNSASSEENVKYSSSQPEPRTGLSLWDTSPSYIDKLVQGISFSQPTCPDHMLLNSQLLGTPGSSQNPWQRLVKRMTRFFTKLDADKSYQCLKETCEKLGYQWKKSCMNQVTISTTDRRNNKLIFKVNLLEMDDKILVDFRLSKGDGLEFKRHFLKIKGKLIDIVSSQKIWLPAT
Procedure, shortened: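 Fixed-concentration screen at 1 µg/mL using the luminescent ADP-Glo assay.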

[10] = molecular target: Protein kinase C (PKC) (Homo sapiens) (UniProt O94806+P41743+P17252+P05129+Q05655+P05771+Q05513+Q02156+P24723+Q15139+Q04759); assay: Inhibition of PKC (unknown origin) at 1 ug/ml relative to control
Procedure, shortened: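 Fixed-concentration screen at 1 µg/mL with a Z'-LYTE kinase assay kit.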

[11] = Apparent permeability across apical to basolateral side in MDCK cells by HPLC; format: ADME, cell-based, Canis lupus familiaris; settings: dog
[12] = molecular target: Serine/threonine-protein kinase B-raf (Homo sapiens) (UniProt P15056); assay: Inhibition of BRAF (unknown origin) at 1 ug/ml relative to control
Serine/threonine-protein kinase B-raf (Homo sapiens), sequence (P15056 whole entry): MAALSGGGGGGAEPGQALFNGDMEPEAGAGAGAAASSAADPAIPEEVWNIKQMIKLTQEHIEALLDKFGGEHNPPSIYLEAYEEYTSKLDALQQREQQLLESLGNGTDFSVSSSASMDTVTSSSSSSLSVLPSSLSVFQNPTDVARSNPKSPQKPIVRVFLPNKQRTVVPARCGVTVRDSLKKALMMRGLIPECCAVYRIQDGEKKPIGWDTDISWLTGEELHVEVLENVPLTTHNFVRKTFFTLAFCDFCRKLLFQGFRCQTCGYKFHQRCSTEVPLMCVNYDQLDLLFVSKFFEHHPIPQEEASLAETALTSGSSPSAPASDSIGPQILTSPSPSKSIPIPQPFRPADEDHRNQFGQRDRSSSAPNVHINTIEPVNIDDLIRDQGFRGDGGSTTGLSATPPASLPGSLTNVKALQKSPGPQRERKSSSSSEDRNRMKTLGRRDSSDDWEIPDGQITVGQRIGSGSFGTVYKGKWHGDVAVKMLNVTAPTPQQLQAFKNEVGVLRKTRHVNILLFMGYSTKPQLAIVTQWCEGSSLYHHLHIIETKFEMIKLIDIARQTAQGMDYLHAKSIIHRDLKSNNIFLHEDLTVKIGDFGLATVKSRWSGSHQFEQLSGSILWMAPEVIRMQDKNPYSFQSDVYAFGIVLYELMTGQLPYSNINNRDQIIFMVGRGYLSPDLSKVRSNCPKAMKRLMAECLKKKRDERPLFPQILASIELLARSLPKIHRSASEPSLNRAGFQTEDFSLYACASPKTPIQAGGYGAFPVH

[13] = molecular target: T3, Inhibitor of nuclear factor kappa-B kinase subunit beta (Homo sapiens) (UniProt O14920); assay: Inhibition of IKKbeta (unknown origin) at 1 ug/ml relative to control
T3 sequence (whole entry): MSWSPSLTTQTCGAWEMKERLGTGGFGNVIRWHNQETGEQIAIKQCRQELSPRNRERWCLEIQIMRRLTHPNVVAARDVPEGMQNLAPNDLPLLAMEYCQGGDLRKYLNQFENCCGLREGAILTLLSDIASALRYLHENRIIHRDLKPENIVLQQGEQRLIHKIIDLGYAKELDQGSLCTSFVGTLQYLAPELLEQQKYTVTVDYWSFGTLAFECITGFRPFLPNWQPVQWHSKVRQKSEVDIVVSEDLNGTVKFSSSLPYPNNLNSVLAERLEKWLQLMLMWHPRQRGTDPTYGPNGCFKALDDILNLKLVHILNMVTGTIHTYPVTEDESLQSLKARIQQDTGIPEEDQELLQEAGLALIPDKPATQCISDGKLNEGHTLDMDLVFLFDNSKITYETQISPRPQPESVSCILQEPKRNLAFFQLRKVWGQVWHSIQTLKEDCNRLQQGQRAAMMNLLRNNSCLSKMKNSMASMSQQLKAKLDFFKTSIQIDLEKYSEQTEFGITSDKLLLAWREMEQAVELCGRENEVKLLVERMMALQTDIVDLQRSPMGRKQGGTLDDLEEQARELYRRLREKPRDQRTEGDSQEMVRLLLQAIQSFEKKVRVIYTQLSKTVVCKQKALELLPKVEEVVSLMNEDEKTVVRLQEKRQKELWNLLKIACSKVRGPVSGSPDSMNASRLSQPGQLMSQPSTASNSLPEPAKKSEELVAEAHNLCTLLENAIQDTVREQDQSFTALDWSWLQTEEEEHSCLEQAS

[14] = molecular target: Dual specificity mitogen-activated protein kinase kinase 1 (Homo sapiens) (UniProt Q02750); assay: Inhibition of MEK1 (unknown origin) at 1 ug/ml relative to control
Dual specificity mitogen-activated protein kinase kinase 1 (Homo sapiens), sequence (Q02750 whole entry): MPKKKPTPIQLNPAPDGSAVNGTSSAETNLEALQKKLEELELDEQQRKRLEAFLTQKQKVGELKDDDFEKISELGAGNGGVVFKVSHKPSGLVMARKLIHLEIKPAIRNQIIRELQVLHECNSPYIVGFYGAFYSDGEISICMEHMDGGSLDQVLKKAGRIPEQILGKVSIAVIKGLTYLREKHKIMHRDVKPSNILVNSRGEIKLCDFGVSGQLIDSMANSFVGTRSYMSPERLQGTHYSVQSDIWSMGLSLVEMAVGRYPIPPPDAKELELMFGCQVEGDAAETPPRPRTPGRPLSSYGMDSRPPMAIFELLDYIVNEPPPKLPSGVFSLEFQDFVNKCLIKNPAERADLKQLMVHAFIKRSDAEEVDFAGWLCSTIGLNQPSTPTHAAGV

[15] = molecular target: T4, Aurora kinase A (Homo sapiens) (UniProt O14965); assay: Inhibition of human full length Aurora A at 1 ug/ml by Z'-LYTE assay
T4 sequence (whole entry): T1 sequence (O14965 whole entry)

Row | pIC50 [3] | pIC50 [4] | inhibition [6] [%] | inhibition [7] [%] | pIC50 [8] | inhibition [9] [%] | inhibition [10] [%] | Papp A→B [11] [×10⁻⁶ cm/s] | inhibition [12] [%] | inhibition [13] [%] | inhibition [14] [%] | inhibition [15] [%] | Compound | pIC50 [1] | pIC50 [2] | pIC50 [5]
1 | 4.89 | 4.84 |  |  |  |  |  |  |  |  |  |  | COc1ccc(C(=O)N(C)c2ccc3[nH]c(-c4n[nH]c5ccccc45)cc3n2)cc1 | 5.48 | 4.53 | 4.63
2 | 5.36 | 4.71 |  |  |  |  |  |  |  |  |  |  | COc1ccc(OC)c(S(=O)(=O)N(C)c2ccc3[nH]c(-c4n[nH]c5ccccc45)cc3n2)c1 | 6.08 | 5.08 | 5.37
3 | 4.99 | 4.59 |  |  |  |  |  |  |  |  |  |  | COc1ccc(S(=O)(=O)N(C)c2ccc3[nH]c(-c4n[nH]c5ccccc45)cc3n2)c(OC)c1 | 5.29 | 4.66 | 4.97
4 | 4.66 | 4.62 |  |  |  |  |  |  |  |  |  |  | COc1ccc(S(=O)(=O)N(C)c2ccc3[nH]c(-c4n[nH]c5ccccc45)cc3n2)cc1 | 5.36 | 4.65 | 4.89
5 | 5.15 | 4.71 |  |  |  |  |  |  |  |  |  |  | CN(c1ccc2[nH]c(-c3n[nH]c4ccccc34)cc2n1)S(=O)(=O)c1ccc(Br)cc1 | 5.20 | 5.01 | 4.94
6 | 4.99 | < 4.30 |  |  |  |  |  |  |  |  |  |  | CC(=O)N(C)c1ccc2[nH]c(-c3n[nH]c4ccccc34)cc2n1 | 5.29 | 4.83 | 4.63
7 | 5.08 | 4.74 |  |  |  |  |  |  |  |  |  |  | CN(c1ccc2[nH]c(-c3n[nH]c4ccccc34)cc2n1)S(=O)(=O)c1ccc(Cl)cc1 | 6.11 | 5.22 | 4.90
8 | 4.70 | 4.46 |  |  |  |  |  |  |  |  |  |  | CN(C(=O)c1ccc([N+](=O)[O-])cc1)c1ccc2[nH]c(-c3n[nH]c4ccccc34)cc2n1 | 5.17 | 4.70 | 4.73
9 | 5.02 | 4.57 |  |  |  |  |  |  |  |  |  |  | Cc1ccc(S(=O)(=O)N(C)c2ccc3[nH]c(-c4n[nH]c5ccccc45)cc3n2)cc1 | 5.52 | 4.88 | 4.79
10 | 5.88 | 5.10 |  |  |  |  |  |  |  |  |  |  | CN(c1ccc2[nH]c(-c3n[nH]c4ccccc34)cc2n1)S(=O)(=O)c1ccc(OC(F)(F)F)cc1 | 5.93 | 5.22 | 5.15
11 | 5.23 | 4.70 |  |  |  |  |  |  |  |  |  |  | CN(c1ccc2[nH]c(-c3n[nH]c4ccccc34)cc2n1)S(=O)(=O)c1cccc([N+](=O)[O-])c1 | 5.44 | 4.87 | 5.29
12 | 5.62 | 4.85 |  |  |  |  |  |  |  |  |  |  | CN(c1ccc2[nH]c(-c3n[nH]c4ccccc34)cc2n1)S(=O)(=O)c1ccccc1 | 5.43 | 5.17 | 4.92
13 | 5.14 | 5.02 |  |  |  |  |  |  |  |  |  |  | CN(C(=O)c1ccc(F)cc1)c1ccc2[nH]c(-c3n[nH]c4ccccc34)cc2n1 | 5.92 | 5.03 | 5.04
14 | 5.05 | 4.83 |  |  |  |  |  |  |  |  |  |  | COc1cccc(C(=O)N(C)c2ccc3[nH]c(-c4n[nH]c5ccccc45)cc3n2)c1 | 5.85 | 4.85 | 4.66
15 | 5.00 | < 4.30 |  |  |  |  |  |  |  |  |  |  | COc1ccc(S(=O)(=O)N(C)c2ccc3[nH]c(-c4n[nH]c5ccccc45)cc3n2)cc1OC | 5.20 | 4.78 | 4.58

Continued, compound first:

Row | Compound | pIC50 [3] | pIC50 [4] | inhibition [6] [%] | inhibition [7] [%] | pIC50 [8] | inhibition [9] [%] | inhibition [10] [%] | Papp A→B [11] [×10⁻⁶ cm/s] | inhibition [12] [%] | inhibition [13] [%] | inhibition [14] [%] | inhibition [15] [%] | pIC50 [1] | pIC50 [2] | pIC50 [5]
16 | CN(C(=O)c1ccc(Br)cc1)c1ccc2[nH]c(-c3n[nH]c4ccccc34)cc2n1 | 5.75 | 5.37 |  |  |  |  |  |  |  |  |  |  | 5.97 | 5.21 | 5.46
17 | COc1ccc(NC(=O)N(C)c2ccc3[nH]c(-c4n[nH]c5ccccc45)cc3n2)cc1 |  |  |  |  |  |  |  |  |  |  |  |  | 8.10 | 7.20 | 
18 | CCC(=O)N(C)c1ccc2[nH]c(-c3n[nH]c4ccccc34)cc2n1 | 5.03 | 4.80 |  |  |  |  |  |  |  |  |  |  | 5.21 | 4.97 | 4.48
19 | CN(C(=O)c1ccc(Cl)cc1)c1ccc2[nH]c(-c3n[nH]c4ccccc34)cc2n1 | 6.20 | 5.65 | 27.8 | 35.5 | 7.34 | 1 | 10.6 | 3.95 | 14.4 | 0.94 | 1.98 | 95 | 6.35 | 5.52 | 5.62
20 | CN(C(=O)c1ccccc1)c1ccc2[nH]c(-c3n[nH]c4cc(Cl)ccc34)cc2n1 | 5.25 | 5.02 |  |  |  |  |  |  |  |  |  |  | 5.25 | 4.88 | 4.95
21 | CC(=O)O[C@H]1C(=O)[C@@]2(C)[C@H]([C@H](OC(=O)c3ccccc3)[C@]3(O)C[C@H](OC(=O)[C@H](O)[C@@H](NC(=O)c4ccccc4)c4ccccc4)C(C)=C1C3(C)C)[C@]1(OC(C)=O)CO[C@@H]1C[C@@H]2O [PACLITAXEL] | 7.82 |  |  |  |  |  |  |  |  |  |  |  | 8.77 | 8.31 | 6.92
22 | CN(C(=O)CCc1ccccc1)c1ccc2[nH]c(-c3n[nH]c4ccccc34)cc2n1 | 5.13 | 4.74 |  |  |  |  |  |  |  |  |  |  | 5.33 | 4.95 | 4.68
23 | CN(C(=O)c1ccccc1)c1ccc2[nH]c(-c3n[nH]c4ccccc34)cc2n1 | 5.07 | 4.86 | 18.6 | 28.2 | 7.49 | 8.3 | 5.4 | 2.07 | 11.7 | 8.06 | 3.85 | 95.8 | 5.31 | 4.97 | 4.90
24 | CN(C(=O)c1ccccc1)c1ccc2[nH]c(-c3n[nH]c4cc(C#N)ccc34)cc2n1 | 4.68 | 4.48 |  |  |  |  |  |  |  |  |  |  | 5.19 | 4.62 | < 4.30
25 | CN(C(=O)C(C)(C)C)c1ccc2[nH]c(-c3n[nH]c4ccccc34)cc2n1 | 5.08 | 4.61 |  |  |  |  |  |  |  |  |  |  | 5.30 | 4.75 | 4.65
26 | CN(C(=O)c1ccco1)c1ccc2[nH]c(-c3n[nH]c4ccccc34)cc2n1 | 4.71 | 4.81 |  |  |  |  |  |  |  |  |  |  | 5.34 | 4.52 | 4.55
